Measured values collected from several papers.
Compare with care: the assays were run in different laboratories.
Target: Vascular endothelial growth factor receptor 2 (KDR, Homo sapiens, UniProt P35968)

SMILES	read-out	mode	technique	quantity	value
CC(C)(C)n1nc(-c2cnc3cc(OC4CC4)ccc3c2)c(C(N)=O)c1N	cell-free assay			IC50	1090 nM
CNC(=O)c1cc2c(Oc3ccc(NC(=O)C4(C(=O)Nc5ccc(F)cc5)CC4)cc3)ccnc2cc1OC	enzyme activity	inhibitor	radiometric	IC50	6 nM
Cc1cc(Nc2cc(CN3CCOCC3)c3nc(C)c(Cc4ccc(Cl)cc4F)n3n2)n[nH]1	enzyme activity	inhibitor	TR-FRET	IC50	109 nM
CN1CCN(c2ccc(Nc3ncc4cc(C#N)c(=O)n(C5CCCC5)c4n3)cc2)CC1	enzyme activity	inhibitor		IC50	56.8 nM
Cc1ccc(C(=O)Nc2ccc(Oc3cc4cnn(C)c4cc3-c3cn[nH]c3)c(F)c2)c(=O)n1-c1ccc(F)cc1	phosphorylation in cells	inhibitor	AlphaScreen	IC50	347 nM
Cc1cc(Nc2cc3ncccc3c(N[C@@H]3C[C@H]4CC[C@@H](C3)N4CCC#N)n2)n[nH]1	binding		competition with immobilised ligand	Kd	620 nM
C=CC(=O)Nc1cccc(CN2C(=O)N(c3c(Cl)c(OC)cc(OC)c3Cl)Cc3cnc(NCCCCN(CC)CC)nc32)c1	binding		competition with immobilised ligand	Kd	210 nM
CC(C)(C)n1nc(-c2ccc3nc(OC4CC4)ccc3c2)c(C(N)=O)c1N	cell-free assay			IC50	450 nM
